According to ChEMBL document CHEMBL1156461, “Selective chemical probe inhibitor of Stat3, identified through structure-based virtual screening, induces antitumor activity” (Proc Natl Acad Sci U S A, 2007):
Calls of active or inactive are those of the source. The calls are words filed in the database; no cut-off is given here.

What was measured:
MDA-MB-231 [1] = test: Growth inhibition of human […] at 100 uM after 4 days by trypan blue exclusion assay; type: functional, cell-based
MDA-MB-231 [2] = test: Reduction of cyclin D1 gene expression in human MDA-MB-231 cells at 100 uM after 48 hrs; type: functional, cell-based
MDA-MB-435 [3] = test: Cytotoxicity against human MDA-MB-435 cells expressing constitutively active Stat3 at >300 uM
MDA-MB-468 [4] = test: Inhibition of Stat3 activation in human MDA-MB-468 cells at 100 uM after 24 hrs; type: functional, cell-based
Method in brief: (§1)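 Cells with constitutively active Stat3 were treated with compound or 0.05% DMSO (up to 24 h). Nuclear extracts were then assayed for Stat3 DNA binding by EMSA with 32P-labeled hSIE probe.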

MDA-MB-231 [5] = test: Induction of apoptosis in Stat3 SH2 domain transfected human MDA-MB-231 cells at 100 uM after 24 hrs; type: functional, cell-based
Method in brief: (§2)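 Cells were transfected with Stat3C or the Stat3 SH2 domain, mock-transfected, or left untransfected. After 24 h they received 100 μM compound or 0.05% DMSO for a further 24 h. Annexin V binding with flow cytometry gave percent apoptosis.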

MDA-MB-231 [6] = test: Reduction of Bcl-xL gene expression in human MDA-MB-231 cells at 100 uM after 48 hrs; type: functional, cell-based
MDA-MB-468 [7] = test: Growth inhibition of human […] at 100 uM after 4 days by trypan blue exclusion assay; type: functional, cell-based
MDA-MB-231 [8] = test: Induction of apoptosis in Stat3C transfected human MDA-MB-231 cells at 100 uM after 24 hrs; type: functional, cell-based; method in brief: as §2
MDA-MB-231 [9] = test: Antitumor activity against human MDA-MB-231 cells expressing active Stat3 xenografted in mouse at 5 mg/kg, iv for every 3 days for 2 weeks; type: functional, organism-based; design: dose 5 mg/kg
Method in brief: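 Female athymic nude mice (six weeks old) received 5 × 10^6 MDA-MB-231 cells s.c. in the left flank in PBS. Once tumors reached 3 mm diameter (5–10 days), animals were stratified to equal mean tumor size and dosed i.v. at 5 mg/kg every 2 or 3 days for 2 weeks against vehicle. Tumors were measured every 2–3 days.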

MDA-MB-231 [10] = test: Induction of apoptosis in mock pcDNA3 transfected human MDA-MB-231 cells at 100 uM after 24 hrs; type: functional; method in brief: as §2
MDA-MB-231 [11] = test: Reduction of survivin gene expression in human MDA-MB-231 cells at 100 uM after 48 hrs; type: functional, cell-based
NIH3T3 [12] = test: Growth inhibition of mouse NIH3T3 cells expressing v-Src at 100 uM after 4 days by trypan blue exclusion assay; type: functional, cell-based
MDA-MB-435 [13] = test: Induction of apoptosis in human MDA-MB-435 cells expressing active Stat3 at 30 to 100 uM after 48 hrs; type: functional, cell-based
Method in brief: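 Proliferating cells were exposed to compound or 0.05% DMSO for 48 h, then detached. Percent apoptosis was quantified by annexin V binding and flow cytometry.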

NIH3T3 [14] = test: Inhibition of Stat3-dependent pLucTKS3 luciferase […] induction in v-Src oncoprotein expressing mouse NIH3T3 cells co-transfected with pLucTKS3 at 100 uM after 24 hrs; type: functional, cell-based
Method in brief: (§3)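 NIH 3T3 fibroblasts were cotransfected with a v-Src plasmid and either the Stat3-dependent pLucTKS3 or the Stat3-independent pLucSRE reporter. At 24 h post-transfection, cells got 100 μM compound or 0.05% DMSO for another 24 h. Luciferase was read in cytosolic extracts.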

MDA-MB-231 [15] = test: Inhibition of Stat3 activation in human MDA-MB-231 cells at 100 uM after 24 hrs; type: functional, cell-based; method in brief: as §1
NIH3T3 [16] = test: Inhibition of Stat3 activation in v-Src expressing mouse NIH3T3 cells at 100 uM; type: functional, cell-based; conditions: TDE = time-dependent effect; method in brief: as §1
MDA-MB-435 [17] = test: Growth inhibition of human MDA-MB-435 cells expressing v-Src at 100 uM after 4 days by trypan blue exclusion assay; type: functional, cell-based
NIH3T3 [18] = test: Reduction of Bcl-xL gene expression in v-Src transfected mouse NIH3T3 cells at 100 uM after 48 hrs; type: functional, cell-based
NIH3T3 [19] = test: Reduction of cyclin D1 gene expression in v-Src transfected mouse NIH3T3 cells at 100 uM after 48 hrs; type: functional, cell-based
NIH3T3 [20] = test: Reduction of survivin gene expression in v-Src transfected mouse NIH3T3 cells at 100 uM after 48 hrs; type: functional, cell-based
NIH3T3 [21] = test: Inhibition of v-Src mediated Stat3-independent pLucSRE luciferase […] induction in mouse NIH3T3 cells at 100 uM after 24 hrs; type: functional, cell-based; method in brief: as §3
NIH3T3 [22] = test: Growth inhibition of mouse NIH3T3 cells expressing v-Src at 100 uM for every 3 days by soft-agar colony-formation assay; type: functional, cell-based
Method in brief: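 Soft-agar colony formation in six-well dishes. Compound in medium was added from 1 day after seeding and re-added every 3 days until large colonies appeared. Untreated wells served as control.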

NIH3T3 [23] = test: Reduction of pTyr-705 Stat3 level in v-Src expressing mouse NIH3T3 cells at 100 uM after 24 hrs; type: functional, cell-based
MDA-MB-231 [24] = test: Induction of apoptosis in human MDA-MB-231 cells at 100 uM after 24 hrs; type: functional; method in brief: as §2
MDA-MB-435 [25] = test: Inhibition of Stat3 activation in human MDA-MB-435 cells at 100 uM after 24 hrs; type: functional, cell-based; method in brief: as §1
MDA-MB-231 [26] = test: Reduction of apoptosis in Stat3 transfected human MDA-MB-231 cells at 100 uM after 24 hrs; type: functional, cell-based

Cc1ccc(S(=O)(=O)OCC(=O)Nc2ccc(C(=O)O)c(O)c2)cc1
Activity (MDA-MB-231 [1]): Active
Activity (MDA-MB-231 [2]): Active
Activity (MDA-MB-435 [3]): Toxic
Activity (MDA-MB-468 [4]): Active
Activity (MDA-MB-231 [5]): Active
Activity (MDA-MB-231 [6]): Active
Activity (MDA-MB-468 [7]): Active
Activity (MDA-MB-231 [8]): Active
Activity (MDA-MB-231 [9]): Active
Activity (MDA-MB-231 [10]): 50%
Activity (MDA-MB-231 [11]): Active
Activity (NIH3T3 [12]): Active
Activity (MDA-MB-435 [13]): Active
Activity (NIH3T3 [14]): Dose-dependent effect
Activity (MDA-MB-231 [15]): Active
Activity (NIH3T3 [16]): tde
Activity (MDA-MB-435 [17]): Active
Activity (NIH3T3 [18]): Active
Activity (NIH3T3 [19]): Active
Activity (NIH3T3 [20]): Active
Activity (NIH3T3 [21]): inactive
Activity (NIH3T3 [22]): Active
Activity (NIH3T3 [23]): Active
Activity (MDA-MB-231 [24]): 50%
Activity (MDA-MB-435 [25]): Active
Activity (MDA-MB-231 [26]): Active
